Assay [1] is described as follows: Inhibition of NF-kappaB in A549 cells after 5 hrs by reporter gene assay. The format is cell-based. The note with it: Homo sapiens, A549, 5 h. A digest of the protocol: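 A549 cells stably transfected with a pNF-κB-SEAP reporter were plated at 2 · 10^4/well and left to attach overnight. They were pre-incubated 5 h with compound at 100, 30, 10, 3, 1, 0.3, 0.1 and 0 µM, then stimulated with 10 ng/ml TNF-α for 22 h. Supernatant SEAP was read by chemiluminescence, viability by CellTiter-Blue, with four replicates per concentration.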

The subject of the next assay is PBMC. The experiment in a line: Antiproliferative activity against human PBMC. Type of assay: functional, cell-based. A digest of the protocol: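 Human peripheral blood mononuclear cells were stimulated with phytohemagglutinin, so the proliferation read-out reflects mainly T-cells.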
For a further assay, the system named is A549. The experiment in a line: Inhibition of NF-kappaB in A549 cells at 20 uM after 5 hrs by reporter gene assay. The format is cell-based. Conditions: Homo sapiens.
Assay [2] in a line: Inhibition of chymotrypsin like activity of human 20S proteasome. In a few lines:
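20S proteasome (1.3 µg) was pre-incubated 10 min at room temperature in 25 mM HEPES pH 7.5, 0.5 mM EDTA, 0.033% SDS, then added to compound in DMSO and Suc-LLVY-AMC substrate (75 µM in the substrate solution). Fluorescence (ex 360/em 465 nm) was followed 20 min at 30 °C as RFU/min. Eight inhibitor concentrations were run in triplicate, and IC50 came from a four-parameter logistic fit.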

Bounds are passed on as bounds.

In assay [1], `COc1cccc(NC(=O)N2CCC(c3nc(C(=O)N4CCN(c5cccc(C(F)(F)F)c5)CC4)cs3)CC2)c1` came in with an EC50 of 7200 nM.

The molecule `COc1nc(OC)nc(N2CCC(c3nc(C(=O)Nc4nc5cc(C(=O)c6ccccc6)ccc5[nH]4)cs3)CC2)n1` yielded an EC50 in assay [1] of 800 nM.

The molecule `COc1nc(OC)nc(N2CCC(c3nc(C(=O)Nc4nc5cc(C(=O)c6ccsc6)ccc5[nH]4)cs3)CC2)n1` showed an EC50 in assay [1] of 400 nM.

In assay [1], `O=C(c1ccccc1)c1ccc2[nH]c(NC(=O)c3csc(C4CCN(c5ncnc6nc[nH]c56)CC4)n3)nc2c1` yielded an EC50 of 300 nM. The EC50 values of the last two molecules are within 1.5-fold of each other.

In assay [1], `O=C(c1ccccc1)c1ccc2[nH]c(NC(=O)c3csc(C4CCN(c5ccncc5[N+](=O)[O-])CC4)n3)nc2c1` displayed an EC50 of 300 nM.

`O=C(c1ccccc1)c1ccc2[nH]c(NC(=O)c3csc(C4CCN(c5cc(C(F)(F)F)ncn5)CC4)n3)nc2c1` had an EC50 in assay [1] of 500 nM.

As to `COc1cc(N2CCC(c3nc(C(=O)N4CCN(c5cccc(C(F)(F)F)c5)CC4)cs3)CC2)nc(OC)n1`, in assay [1], the EC50 was 5000 nM.

The molecule `N#Cc1ccc(CN2CCC(c3nc(C(=O)N4CCN(c5cccc(C(F)(F)F)c5)CC4)cs3)CC2)cc1` gave an EC50 in assay [1] of 8500 nM. This EC50 lies about 1.7-fold higher than the previous one.

In turn, `COc1nc(OC)nc(N2CCC(c3nc(C(=O)N4CCN(c5cccc(C(F)(F)F)c5)CC4)cs3)CC2)n1` yielded an EC50 in assay [1] of 4700 nM. This molecule came in with an IC50 with PBMC of 15000 nM.

On to `Cc1cc2nc(NC(=O)c3csc(C4CCN(c5ncnc6ccsc56)CC4)n3)[nH]c2cc1C`, for which the midpoint of the response in assay [1], the EC50, lay at 300 nM.

As for `O=C(c1ccccc1)c1ccc2[nH]c(NC(=O)c3csc(C4CCN(c5ncnc6ccsc56)CC4)n3)nc2c1`, a half-maximal effect in assay [1] (EC50) was put at 200 nM. The molecule further came in with an IC50 with PBMC of 2200 nM.

As to `N#Cc1ccc(CN2CCC(c3nc(C(=O)Nc4nc5cc(C(=O)c6ccccc6)ccc5[nH]4)cs3)CC2)cc1`, a half-maximal effect in assay [1] (EC50) was put at 300 nM.

As to `COc1cc2ncnc(N3CCC(c4nc(C(=O)Nc5nc6cc(C(=O)c7ccccc7)ccc6[nH]5)cs4)CC3)c2cc1OC`, the EC50 in assay [1] turned out to be 300 nM.

With `Cc1cc2nnc(C(=O)N3CCC(c4nc(C(=O)N5CCN(c6cccc(C(F)(F)F)c6)CC5)cs4)CC3)c(C)n2n1`, the EC50 in assay [1] was > 20000 nM.

As to `O=C(c1csc(C2CCN(S(=O)(=O)c3cccs3)CC2)n1)N1CCN(c2cccc(C(F)(F)F)c2)CC1`, the EC50 in assay [1] turned out to be 20000 nM.

Consider `O=C(c1csc(C2CCN(S(=O)(=O)c3ccc(F)cc3Cl)CC2)n1)N1CCN(c2cccc(C(F)(F)F)c2)CC1`, for which, in assay [1], a half-maximal effect (EC50) was put at 20000 nM.

For `Cc1cc2nnc(C(=O)N3CCC(c4nc(C(=O)Nc5nc6cc(C(=O)c7ccccc7)ccc6[nH]5)cs4)CC3)c(C)n2n1`, the EC50 in assay [1] is 900 nM.

As to `Cc1cc2nnc(C(=O)N3CCC(c4nc(C(=O)NC5CCN(Cc6ccccc6)C5)cs4)CC3)c(C)n2n1` (stereo not given), the inhibition with A549 was 30%. For the same molecule, the IC50 in assay [2] came to 580 nM; in the assay with PBMC it was 37000 nM.

For the molecule `O=C(c1csc(C2CCN(c3ccc(C(F)(F)F)cc3)CC2)n1)N1CCN(c2cccc(C(F)(F)F)c2)CC1`, in assay [2], the IC50 was found to be 480 nM. Also, the EC50 in assay [1] was found to be 20000 nM.

Turning to `COc1cc(N2CCC(c3nc(C(=O)Nc4nc5cc(C(=O)c6ccccc6)ccc5[nH]4)cs3)CC2)nc(OC)n1`, the IC50 in assay [2] was > 3000 nM. In assay [1], this molecule displayed an EC50 of 300 nM.

Turning to `O=C(c1ccccc1)c1ccc2[nH]c(NC(=O)c3csc(C4CCN(c5ccnc6ncnn56)CC4)n3)nc2c1`, the EC50 in assay [1] came out at 100 nM. This molecule returned an IC50 with PBMC of 3600 nM.

Consider `O=C(c1ccsc1)c1ccc2[nH]c(NC(=O)c3csc(C4CCN(c5ncnc6ccsc56)CC4)n3)nc2c1`, for which the response in assay [1] was half-maximal at 500 nM (EC50).

Molecule `O=C(c1ccccc1)c1ccc2[nH]c(NC(=O)c3csc(C4CCN(C(=O)c5ccccc5OC(F)(F)F)CC4)n3)nc2c1` registered an EC50 in assay [1] of 800 nM. Compared with the last molecule, the EC50 is about 1.6-fold higher.

Turning to `COC(=O)c1nc2nccc(N3CCC(c4nc(C(=O)Nc5nc6cc(C(=O)c7ccccc7)ccc6[nH]5)cs4)CC3)n2n1`, the EC50 in assay [1] worked out at 500 nM. Further, inhibition in the assay with PBMC was half-maximal at 2500 nM (IC50).

Consider `O=C(Nc1cccc(F)c1)N1CCC(c2nc(C(=O)N3CCN(c4cccc(C(F)(F)F)c4)CC3)cs2)CC1`, for which a half-maximal response in assay [1] (EC50) required 3400 nM. This lies in the single-digit micromolar range.

For `Cc1cc2nc(NC(=O)c3csc(C4CCN(C(=O)c5ccccc5OC(F)(F)F)CC4)n3)[nH]c2cc1C`, in assay [1], the midpoint of the response, the EC50, lay at 3000 nM.

On to `Cc1cc2nccc(N3CCC(c4nc(C(=O)Nc5nc6cc(C(=O)c7ccccc7)ccc6[nH]5)cs4)CC3)n2n1`, for which the EC50 in assay [1] worked out at 100 nM.

The values are drawn from ChEMBL document CHEMBL1137516, “A novel class of potent NF-kappaB signaling inhibitors” (Bioorg Med Chem Lett, 2007).
